Test results published in ChEMBL document CHEMBL1123217, “Molecular design toward biologically significant compounds based on platelet activating factor: a highly selective agonist as a potential antihypertensive agent” (1986).

Assays:
[1] = system: Rattus norvegicus; assay: Antihypertensive activity using C16-PAF in rat at a doses ranging from 1-10 nmol/kg iv; assay type: functional
In short: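 Male Wistar rats (350-430 g, 3-6 per group) under sodium pentobarbital anesthesia (60 mg/kg). Arterial pressure was recorded through a femoral artery catheter. Doses were given iv through a vena cava catheter once readings were stable. Pressure and heart rate were followed every 5 min for 40 min. Falls were expressed relative to C16-PAF given at 1-10 nmol/kg iv.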

[2] = Ratio of antihypertension to platelet activation
[3] = system: Rattus norvegicus; assay: Hypotensive activity in spontaneously hypertensive rat expressed as decrease in systolic BP at 1 mg/kg, po; assay type: functional
In short: (§1)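 Male SHR aged 18-20 weeks, fasted 24 h with free access to water, dosed orally. Systolic pressure was measured indirectly by tail cuff, with heart rate recorded at the same time. The fall in mmHg was read 3 h after dosing, with 4-5 animals per dose, reported as mean ±.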

[4] = organism: Oryctolagus cuniculus; assay: Relative activity against platelet aggregation in [14C]5-HT preloaded rabbit platelet for 2 mins; assay type: functional
In short: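 Rabbit platelets preloaded with [14C]serotonin were incubated with a range of analogue amounts for 2 min at 20 °C, and [14C]serotonin release was measured. Activity was expressed relative to the ED50 of C16-PAF.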

[5] = system: Rattus norvegicus; assay: Hypotensive activity in spontaneously hypertensive rat expressed as decrease in systolic BP at 0.1 mg/kg, po; assay type: functional; in short: as §1
[6] = system: Rattus norvegicus; assay: Hypotensive activity in spontaneously hypertensive rat expressed as decrease in systolic BP at 0.3mg/kg, po; assay type: functional
In short: (§2)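 Male SHR (18-20 weeks old), food withdrawn 24 h beforehand with free access to water; compound given orally; systolic blood pressure in the tail artery read indirectly by tail-cuff, heart rate recorded simultaneously; decrease in systolic pressure (mmHg) taken 3 h after dosing; n = 4-5 animals per dose.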

[7] = system: Rattus norvegicus; assay: Hypotensive activity in spontaneously hypertensive rat expressed as decrease in systolic BP at 3 mg/kg, po; assay type: functional; in short: as §2
[8] = system: Rattus norvegicus; assay: Hypotensive activity in spontaneously hypertensive rat expressed as decrease in systolic BP at 25 mg/kg, po; assay type: functional; in short: as §2

Row | Compound | Relative activity [1] | Ratio [2] | Relative activity [4] | other results
1 | CCCCCCCCCCCCCCCCOCC(OC(C)=O)C(C)OP(=O)([O-])OCC[N+](C)(C)C (stereo in doubt) | 0.0002 | – | – | –
2 | CCCCCCCCCCCCCCCCOCC(OC(C)=O)C(C)OP(=O)([O-])OCC[N+](C)(C)C (stereo in doubt; 5) | 0.002 | 3.64 | – | –
3 | CCCCCCCCCCCCCCCCOC(C)C(COP(=O)([O-])OCC[N+](C)(C)C)OC(C)=O (stereo in doubt; 2) | 0.059 | 6.78 | 0.0087 | Decrease [3]: 69 mmHg; Decrease [5]: 35 mmHg
4 | CCCCCCCCCCCCCCCCOCC(COP(=O)([O-])OCC[N+](C)(C)C)OC(C)=O (stereo unspecified) [PLATELET ACTIVATING FACTOR] | 1 | 1 | 1 | Decrease [6]: 4 mmHg; Decrease [7]: 5 mmHg; Decrease [8]: 53 mmHg
5 | CCCCCCCCCCCCCCCCOCC(OC(C)=O)C(C)OP(=O)([O-])OCC[N+](C)(C)C (single isomer, unassigned) | 0.001 | 1.82 | 0.00055 | –
6 | CCCCCCCCCCCCCCCCOCC(C)(COP(=O)([O-])OCC[N+](C)(C)C)OC(C)=O (stereo unspecified) | 0.0001 | – | – | –
7 | CCCCCCCCCCCCCCCCOC(C)C(COP(=O)([O-])OCC[N+](C)(C)C)OC(C)=O (single isomer, unassigned; enantiomer 2) | 0.0002 | – | – | –
8 | CCCCCCCCCCCCCCCCOC(C)C(COP(=O)([O-])OCC[N+](C)(C)C)OC(C)=O (stereo in doubt; 3) | 0.00033 | – | – | –
9 | CCCCCCCCCCCCCCCCOC(C)C(COP(=O)([O-])OCC[N+](C)(C)C)OC(C)=O (single isomer, unassigned; enantiomer 3) | 0.0001 | 0.18 | 0.00056 | –
10 | CCCCCCCCCCCCCCCCOCC(OC(C)=O)C(C)OP(=O)([O-])OCC[N+](C)(C)C (stereo in doubt; 6) | 0.0014 | 1.57 | 0.00089 | –
